pEC50: −log10 of the molar value. Like-named read-outs stand apart in the source and are kept apart here. Blank lines part the entries; values can stand above or below the compound they belong to.
Columns and labels:
Cytotoxicity measurement [1] = type: cell-based; conditions: African green monkey, Vero cells
Procedure, shortened: (§1)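 Cells seeded at 6 × 10^3/well and exposed to a range of test compound concentrations (DMSO stock diluted in medium) for 48 h; controls received equal-volume DMSO. 10% CCK8 reagent added for 1 h, then absorbance read at 450 nm. CC50 taken as the concentration lowering viability by 50%.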

ZIKV [2] = conditions: ref Adcock et al., 2017; cited from earlier work
ZIKV [3] = test: Anti-ZIKV assay; type: cell-based, Zika virus; conditions: for pEC50: Zika virus
Procedure, shortened: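 Cells seeded at 2 × 10^5/well and pretreated 2 h with serial dilutions of test compound (DMSO stock diluted in medium). Infected with ZIKV (Asian strain KU963796) at MOI 0.1 for 2 h, then incubated to 48 hpi at 37 °C, 5% CO2 in DMEM. Cellular vRNA measured by SYBR Green qRT-PCR using the 2^-ΔΔCT method normalized to GAPDH. EC50 is the concentration reducing viral yield by 50%.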

Cytotoxicity measurement [4] = type: cell-based; conditions: human, A549 cells
Procedure, shortened: as §1

Cytotoxicity measurement [5] = type: cell-based; conditions: human, Huh7 cells
Procedure, shortened: as §1

ZIKV [6] = test: Time-of-addition assay; type: cell-based, Zika virus; conditions: 1 μM, added between -2 and 10 hpi, Vero cells, read at 48 hpi
ZIKV [7] = test: Viral protein by western blotting and immunofluorescence in Vero cells; type: cell-based, Zika virus
Procedure, shortened: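 Vero cells infected with ZIKV at MOI 0.1 and treated with test compound or DMSO. At 48 hpi: fixed in 4% paraformaldehyde (15 min), permeabilized with 0.2% Triton X-100 (5 min), blocked in 5% BSA (30 min). Stained overnight at 4 °C with pan-flavivirus envelope mAb 4G2, then fluorescent secondary for 30 min at RT. Nuclei stained with DAPI; imaged by confocal microscopy.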

ZIKV [8] = test: ZIKV strand specific RNA by qRT-PCR; type: cell-based; conditions: Zika virus, Vero
ZIKV [9] = test: Time-of-removal assay; type: cell-based, Zika virus
Procedure, shortened: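 ZIKV-infected Vero cells received 1 μM test compound or DMSO at 6 hpi, with vRNA sampled every 3 h up to 24 hpi. Alternatively, treatment started at 24 hpi, with sampling every 6 h for a further 12 h. vRNA by SYBR Green qRT-PCR normalized to GAPDH. E and NS5 protein by western blot of cell lysates (SDS-PAGE, PVDF, overnight primary antibody at 4 °C, ECL), with GAPDH detected.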

ZIKV [10] = test: Lethal ZIKV challenge in AG6 mice; type: in vivo
Procedure, shortened: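 AG6 mice aged 4–5 weeks (13–15 g, n = 6/group) were infected with 3.3 × 10^6 PFU ZIKV via footpad. Dosed intragastrically at 1, 5 or 10 mg/kg (DMSO stock in 0.5% carboxymethyl cellulose) or vehicle for 14 days. Survival and body weight tracked to 14 dpi. Retro-orbital blood at 1, 3, 7 dpi: vRNA copies by qRT-PCR against a standard curve. Brain/liver vRNA by RT-qPCR; H&E histology. One-way ANOVA with Dunnett's test.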

ZIKV NS5 RdRp = ZIKV NS5 RdRp (Zika virus, UniProt A0A024B7W1); test: In vitro RNA polymerase assay; type: biochemical; conditions: recombinant ZIKV NS5, serial dilutions
ZIKV [11] = test: Plaque forming assay; type: cell-based, Zika virus
Procedure, shortened: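 Supernatants from ZIKV-infected, compound-treated cultures were put on overnight Vero monolayers (2 × 10^5 cells/well) for 2 h at 37 °C. Inoculum replaced with plaque medium containing 1% methylcellulose. After 7 days, cells fixed and stained with 4% formaldehyde and 0.5% crystal violet.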

[12] = 1 μM added at 6 hpi, after 24 h of viral infection, western blot intensity

Chain of ZIKV NS5 RdRp (A0A024B7W1 2521-3423 limits assumed): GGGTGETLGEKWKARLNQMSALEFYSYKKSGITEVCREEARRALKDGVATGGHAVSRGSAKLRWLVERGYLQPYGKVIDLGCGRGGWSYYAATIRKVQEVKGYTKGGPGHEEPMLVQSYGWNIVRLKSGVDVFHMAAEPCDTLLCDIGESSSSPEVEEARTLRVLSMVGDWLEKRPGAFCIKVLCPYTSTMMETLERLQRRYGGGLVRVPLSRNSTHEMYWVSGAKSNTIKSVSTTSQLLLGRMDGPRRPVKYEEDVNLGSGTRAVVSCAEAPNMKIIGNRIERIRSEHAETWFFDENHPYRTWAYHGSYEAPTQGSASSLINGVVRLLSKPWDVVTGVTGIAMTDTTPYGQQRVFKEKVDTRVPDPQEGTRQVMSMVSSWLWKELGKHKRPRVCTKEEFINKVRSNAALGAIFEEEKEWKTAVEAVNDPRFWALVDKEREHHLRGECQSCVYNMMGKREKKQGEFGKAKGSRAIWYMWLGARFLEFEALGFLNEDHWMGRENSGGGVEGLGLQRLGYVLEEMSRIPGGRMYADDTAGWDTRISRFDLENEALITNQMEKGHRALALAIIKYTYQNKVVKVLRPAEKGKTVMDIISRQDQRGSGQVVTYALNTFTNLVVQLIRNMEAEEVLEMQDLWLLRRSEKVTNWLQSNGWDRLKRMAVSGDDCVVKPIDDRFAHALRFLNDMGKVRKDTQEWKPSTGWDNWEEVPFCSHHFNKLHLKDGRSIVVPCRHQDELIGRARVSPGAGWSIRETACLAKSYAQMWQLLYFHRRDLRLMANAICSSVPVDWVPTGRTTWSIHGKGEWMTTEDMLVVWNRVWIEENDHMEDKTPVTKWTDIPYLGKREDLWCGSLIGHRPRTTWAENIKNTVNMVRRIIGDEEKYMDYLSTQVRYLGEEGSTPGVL

pEC50 (ZIKV [3]; A549): 7.34
pEC50 (ZIKV [3]; Huh-7): 8.22
pEC50 (ZIKV [3]; Vero): 7.66
SMILES: Cc1c(-c2ccc(-c3ccccc3F)cc2)nc2ccc(F)cc2c1C(=O)O [Brequinar, reference compound]
CC50 at 48 h (Cytotoxicity measurement [1]): > 50000 nM
pEC50 (ZIKV [2]): 7.10
SI (selectivity index) (ZIKV [3]; A549 cells): >1086
SI (selectivity index) (ZIKV [3]; Huh7 cells): >8333
SI (selectivity index) (ZIKV [3]; Vero cells): >2272
CC50 at 48 h (Cytotoxicity measurement [4]): > 50000 nM
CC50 at 48 h (Cytotoxicity measurement [5]): > 50000 nM

SMILES: O[C@H]1[C@H]2c3cc4c(cc3CN3CCC(=C[C@@H]1O)[C@H]23)OCO4 [Lycorine]
CC50 at 48 h (Cytotoxicity measurement [1]): 21000 nM
vRNA and viral progeny particle load, time-of-addition (ZIKV [6]): strongest ability to decrease the vRNA and viral progeny particle load
SI (selectivity index) (ZIKV [3]; A549 cells): 19.5
SI (selectivity index) (ZIKV [3]; Huh7 cells): 20
SI (selectivity index) (ZIKV [3]; Vero cells): 54
pEC50 (ZIKV [3]; A549): 6.66
pEC50 (ZIKV [3]; Huh-7): 6.66
pEC50 (ZIKV [3]; Vero): 6.41
ZIKV protein (western blotting) (ZIKV [7]; 0.01 to 10 μM): dose-dependent reduction in the ZIKV protein
ZIKV envelope biosynthesis (immunofluorescence) (ZIKV [7]; 48 hpi): significantly reduced
inhibition at 1 µM (ZIKV [8]; read-out: Inhibition of negative-sense vRNA synthesis): ~95%
inhibition at 1 µM (ZIKV [8]; read-out: Inhibition of positive-sense vRNA synthesis): ~93%
vRNA synthesis (ZIKV [9]; 1 μM added at 6 hpi, Vero cells, monitored up to 24 hpi): fully abrogated vRNA synthesis
NS5 protein reduction (ZIKV [9]; [12]): 89%
Virus E protein reduction (ZIKV [9]; [12]): 52%
Viral E and NS5 protein reduction (ZIKV [9]; 1 μM added at 24 hpi): no significant difference
vRNA (ZIKV [9]; 1 μM added at 24 hpi, monitored for additional 12 h): no effect on vRNA
CC50 at 48 h (Cytotoxicity measurement [4]): 4290 nM
CC50 at 48 h (Cytotoxicity measurement [5]): 4400 nM
Brain histopathology (H&E) (ZIKV [10]; 1 mg/kg): brain tissue lesions were similar to those in the ZIKV group
Liver histopathology (H&E) (ZIKV [10]; 1 mg/kg): inflammatory response of the cells was obvious
Reduction of vRNA of brain tissue (ZIKV [10]; 1 mg/kg): not significant difference
Reduction of vRNA of liver (ZIKV [10]; 1 mg/kg): not significant difference
Survival rate (ZIKV [10]; 1 mg/kg intragastric, 14 days): 33%
Brain histopathology (H&E) (ZIKV [10]; 5 mg/kg): significantly reduced the ZIKV-induced inflammatory response
Reduction of vRNA of brain tissue (ZIKV [10]; 5 mg/kg): about one order of magnitude
Reduction of vRNA of liver (ZIKV [10]; 5 mg/kg): about one and half order of magnitude, respectively
Survival rate (ZIKV [10]; 5 mg/kg intragastric, 14 days): 66%
Brain histopathology (H&E) (ZIKV [10]; 10 mg/kg): significantly reduced the ZIKV-induced inflammatory response
Reduction of vRNA of brain tissue (ZIKV [10]; 10 mg/kg): about three orders of magnitude
Survival (protection against ZIKV infection-induced death) (ZIKV [10]; 10 mg/kg intragastric, 14 days, ZIKV group 100% mortality): 83%
Liver histopathology (H&E) (ZIKV [10]; 10 mg/kg, compared to 5 mg/kg group): significantly reduced liver damage
vRNA levels in blood versus ZIKV group (ZIKV [10]; 1, 3 and 7 dpi): one order of magnitude lower
Body weight changes (ZIKV [10]; weight loss from 5 dpi, 0 to 14 dpi): recovered until 9 or 10 dpi
RdRp activity (ZIKV NS5 RdRp): directly inhibited RdRp activity in a dose-dependent manner
Inhibition of plaque formation (ZIKV [11]; 0.5 μM): partially
Inhibition of plaque formation (ZIKV [11]; 5 μM): completely
